This note sets out measurements from ChEMBL document CHEMBL1143391, “Design, synthesis, and evaluation of oxygen-containing macrocyclic peptidomimetics as inhibitors of HCV NS3 protease” (J Med Chem, 2009).

Broadly, the Ki is the dissociation constant of the complex between target and ligand, obtained from inhibition or displacement. Low readings indicate tighter binding, high ones weaker binding. Broadly, the EC90 is the concentration needed for an effect of 90%.

A short description of test [1]: Selectivity for HCV NS3 protease over human neutrophil elastase.
Test [2] is described as follows: Binding affinity to HCV NS3 protease by spectrophotometry. More on the design: species or system Hepacivirus hominis. An outline of the steps:
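Continuous assay with NS4A-tethered single-chain NS3 serine protease, read out chromogenically. Affinity reported as Ki*.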

A further test deals with Hepatitis C virus. The experiment in a line: Antiviral activity against HCV RNA replication in human hepatoma cells by replicon assay. In kind it is functional, organism-based, Hepacivirus hominis. (In general: A replicon is a self-replicating genome or part of one, used to study replication in cells.)

For the molecule `C=CCNC(=O)C(=O)[C@@H]1CCCCCCCOC[C@H](NC(=O)N[C@H](CN2C(=O)CC(C)(C)CC2=O)C(C)(C)C)C(=O)N2C[C@H]3[C@@H]([C@H]2C(=O)N1)C3(C)C`, the Ratio in test [1] worked out at 300. Further, the Ki in test [2] amounted to 0.007 µM. Further, in the test on Hepatitis C virus (read-out: EC90), the EC90 was 0.05 µM.

For the molecule `C=CCNC(=O)C(=O)[C@@H]1CCCCCCCOC[C@H](NC=O)C(=O)N2C[C@H]3[C@@H]([C@H]2C(=O)N1)C3(C)C`, the Ki in test [2] is 0.4 µM. That is a sub-micromolar value.

For `C=CCNC(=O)C(=O)[C@@H]1CCCCCCCO[C@@H](C)[C@H](NC(=O)N[C@H](CN2C(=O)CC(C)(C)CC2=O)C(C)(C)C)C(=O)N2C[C@H]3[C@@H]([C@H]2C(=O)N1)C3(C)C`, in test [1], the Ratio turned out to be 1400. The Ki in test [2] was 0.007 µM. Besides, in the test on Hepatitis C virus, it took 0.04 µM to reach the 90% level (EC90).

With `C=CCNC(=O)C(=O)[C@@H]1CCCCCCCOC[C@H](NC(=O)OC(C)(C)C)C(=O)N2C[C@H]3[C@@H]([C@H]2C(=O)N1)C3(C)C`, in test [2], the Ki was 0.15 µM.

As for `C=CCNC(=O)C(=O)[C@@H]1CCCCCCCOC[C@H](NC(=O)N[C@H](CN2C(=O)CN(C)CC2=O)C(C)(C)C)C(=O)N2C[C@H]3[C@@H]([C@H]2C(=O)N1)C3(C)C`, in test [1], the Ratio came out at 300. For the same molecule, the Ki in test [2] amounted to 0.015 µM. For the same molecule, in the test with Hepatitis C virus (read-out: EC90), the EC90 came to 0.08 µM.

`C=CCNC(=O)C(=O)[C@@H]1CCCCNC(=O)OCCC[C@H](NC(=O)OC(C)(C)C)C(=O)N2C[C@H]3[C@@H]([C@H]2C(=O)N1)C3(C)C` came in with a Ki in test [2] of 0.66 µM.

Turning to `C=CCNC(=O)C(=O)[C@@H]1CCCCCCCO[C@@H](C)[C@H](NC(=O)N[C@H](CN2CCC(C)(C)CC2=O)C(C)(C)C)C(=O)N2C[C@H]3[C@@H]([C@H]2C(=O)N1)C3(C)C`, the Ratio in test [1] came out at 1300. In addition, the Ki in test [2] stood at 0.008 µM. The EC90 in the test on Hepatitis C virus (read-out: EC90) is 0.06 µM.

Turning to `C=CCNC(=O)C(=O)[C@@H]1CCCCCCCOC[C@H](NC(=O)N[C@H](C(=O)C2CC2)C2CCCCC2)C(=O)N2C[C@H]3[C@@H]([C@H]2C(=O)N1)C3(C)C`, the Ratio in test [1] was found to be 9. In test [2], this molecule came in with a Ki of 0.16 µM.

With `C=CCNC(=O)C(=O)[C@@H]1CCCCCCCO[C@@H](C)[C@H](NC(=O)N[C@H](CN2C(=O)C3CCC(C3)C2=O)C(C)(C)C)C(=O)N2C[C@H]3[C@@H]([C@H]2C(=O)N1)C3(C)C`, in test [1], the Ratio came to 2800. Also, affinity in test [2] was put at a Ki of 0.003 µM. In the test on Hepatitis C virus (read-out: EC90), the EC90 came out at 0.03 µM.

In the case of `C=CCNC(=O)C(=O)[C@@H]1CCCCCCCOC[C@H](NC(=O)N[C@H](CN2CCC(C)(C)CC2=O)C(C)(C)C)C(=O)N2C[C@H]3[C@@H]([C@H]2C(=O)N1)C3(C)C`, the Ratio in test [1] was found to be 140. The Ki in test [2] amounted to 0.021 µM. Further, the EC90 in the test on Hepatitis C virus (read-out: EC90) amounted to 0.1 µM.

For the molecule `CC(C)(C)NC(=O)N[C@H](C(=O)N1C[C@H]2[C@@H]([C@H]1C(=O)NC(CC1CCC1)C(=O)C(N)=O)C2(C)C)C(C)(C)C` (some centres undefined) [BOCEPREVIR], in test [1], the Ratio came to 2200. The molecule further displayed a Ki in test [2] of 0.014 µM. Further, the EC90 in the test with Hepatitis C virus (read-out: EC90) was 0.35 µM.

With `C=CCNC(=O)C(=O)[C@@H]1CCCCCCCOC[C@H](NC(=O)N[C@H](CN(C)S(=O)(=O)c2cccs2)C(C)(C)C)C(=O)N2C[C@H]3[C@@H]([C@H]2C(=O)N1)C3(C)C`, in test [1], the Ratio was 100. This molecule also came in with a Ki in test [2] of 0.014 µM. The EC90 in the test on Hepatitis C virus (read-out: EC90) was found to be 0.15 µM.

`C=CCNC(=O)C(=O)[C@@H]1CCCCCCCO[C@@H](C)[C@H](NC(=O)N[C@H](CN2C(=O)CN(C)CC2=O)C(C)(C)C)C(=O)N2C[C@H]3[C@@H]([C@H]2C(=O)N1)C3(C)C`: the Ratio in test [1] stood at 1100. The affinity in test [2] corresponds to a Ki of 0.006 µM. In addition, the EC90 with Hepatitis C virus (read-out: EC90) stood at 0.06 µM.

`CC(C)(C)OC(=O)N[C@@H]1C(=O)N2C[C@H]3[C@@H]([C@H]2C(=O)N[C@H](C(=O)C(N)=O)CCCCCCCCCC1(C)C)C3(C)C` gave a Ki in test [2] of 0.25 µM. This counts as sub-micromolar.

As for `C=CCNC(=O)C(=O)[C@@H]1CCCCCCCOC[C@H](NC(=O)N[C@H](CN2C(=O)C3CCC(C3)C2=O)C(C)(C)C)C(=O)N2C[C@H]3[C@@H]([C@H]2C(=O)N1)C3(C)C`, in test [1], the Ratio turned out to be 1500. The Ki in test [2] is 0.003 µM. Also, the EC90 in the test with Hepatitis C virus (read-out: EC90) stood at 0.03 µM.

Take `C=CCNC(=O)C(=O)[C@@H]1CCCCCCCOC[C@H](NC(=O)N[C@H](CN2CCCCC2=O)C(C)(C)C)C(=O)N2C[C@H]3[C@@H]([C@H]2C(=O)N1)C3(C)C`: in test [1], the Ratio was 160. This molecule also returned a Ki in test [2] of 0.021 µM. The EC90 with Hepatitis C virus (read-out: EC90) was 0.16 µM.

With `C=CCNC(=O)C(=O)[C@@H]1CCCCCCC(=O)CC[C@H](NC(=O)OC(C)(C)C)C(=O)N2C[C@H]3[C@@H]([C@H]2C(=O)N1)C3(C)C`, the Ki in test [2] worked out at 0.32 µM.

Turning to `C=CCNC(=O)C(=O)[C@@H]1CCCCCCCCC[C@H](NC(=O)OC(C)(C)C)C(=O)N2C[C@H]3[C@@H]([C@H]2C(=O)N1)C3(C)C`, in test [2], the affinity corresponds to a Ki of 0.036 µM.

`CC(C)(C)OC(=O)N[C@H]1CS(=O)(=O)CCCCCCC[C@@H](C(=O)C(=O)NC2CC2)NC(=O)[C@@H]2[C@@H]3[C@H](CN2C1=O)C3(C)C` yielded a Ki in test [2] of 0.67 µM.

On to `C=CCNC(=O)C(=O)[C@@H]1CCCCCCCOC[C@H](NC(=O)N[C@H](CN(C)S(=O)(=O)CC)C(C)(C)C)C(=O)N2C[C@H]3[C@@H]([C@H]2C(=O)N1)C3(C)C`, for which, in test [1], the Ratio came to 350. Further, in test [2], the affinity, expressed as Ki, was 0.018 µM.
